Compounds with a hit are over-represented: about 3.8% of the library has one in this group of screens.
KCNQ1 pot: potentiators or activators of human KCNQ1 potassium channel; P51787; CHO-K1 KCNQ1, thallium flux FluxOR fluorescence; active compounds read high; B-score at 10 µM; 0.35% of 310,000 active;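 active = fluorescence ratio B-score, a plate-corrected score, at least three library SD, with initial intensity B-score within 5 SD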
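Test system: CHO-K1 cells stably expressing KCNQ1 / Medium: assay buffer / Also added: depolarizing K+/Tl+ stimulus, K2SO4 and Tl2SO4 each 12.5 mM in 5x stock / Incubation: 90 min dye loading and 20 min compound exposure, both at room temperature / Signal: thallium influx via FluxOR fluorescence, kinetic imaging / Evaluation: B score of baseline-normalized fluorescence ratio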
hERG rescue: compounds protecting human hERG from proarrhythmic drug block | AID 1511 | activation (rescue from dofetilide block), less the hit threshold, % at 10 µM | Q12809 | 0.51% of 310,000 active | CHO-hERG, FluxOR thallium flux, dofetilide IC70 present;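 active = activation above the mean of controls blocked by dofetilide plus 5 SD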;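 also: thallium influx through hERG after potassium depolarization seen as dye fluorescence rise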
KCNK3 block: human KCNK3 channel inhibition, primary screen. B-score at 10 µM. CHO-KCNK3 thallium flux, FluxOR fluorescence; active compounds read low. O14649. 0.84% of 340,000 active. AID 602410;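 active = B-score under library mean minus 4 SD, starting fluorescence ratio at most library mean plus 5 SD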;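 also: more negative B-score means stronger inhibition of thallium flux through KCNK3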
Kir21 inh: Kir2.1 (mouse) channel inhibition | 0.85% of 310,000 active | B-score at 10 µM | HEK293-Kir2.1, FluxOR thallium flux fluorescence; active compounds read low | P35561 | AID 1672;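 active = fluorescence ratio B-score at or below minus 3 SD of library scores, with starting-brightness B-score within 2 SD, cut at about -4.2 in these data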;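 also: channel flux triggered by added potassium and thallium sulfate stimulus; B-score of peak minus minimum fluorescence over baseline after thallium stimulus; more negative B-score means stronger Kir2.1 block with less thallium influx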
KCNQ1 block: human KCNQ1 channel inhibition; P51787; CHO-K1 KCNQ1, FluxOR thallium flux fluorescence; active compounds read high; B-score at 10 µM; 1.3% of 310,000 active; AID 2642;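 active = compounds whose thallium flux B-score, printed positive for inhibition, exceeds three library SD while starting fluorescence stays within three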;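 also: channel opened by potassium depolarization with thallium stimulus after 20 min compound exposure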
KCNK9 block: human KCNK9 channel inhibition | B-score at 10 µM | AID 488922 | HEK293 KCNK9, FluxOR thallium flux fluorescence; active compounds read low | 1.2% of 310,000 active;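 active = ratio B-score over 3 SD below the library mean, with starting fluorescence within 5 SD of its mean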;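 also: negative B-score means less thallium flux so channel inhibition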
Target sequence (Q9NPC2 whole entry, looked up): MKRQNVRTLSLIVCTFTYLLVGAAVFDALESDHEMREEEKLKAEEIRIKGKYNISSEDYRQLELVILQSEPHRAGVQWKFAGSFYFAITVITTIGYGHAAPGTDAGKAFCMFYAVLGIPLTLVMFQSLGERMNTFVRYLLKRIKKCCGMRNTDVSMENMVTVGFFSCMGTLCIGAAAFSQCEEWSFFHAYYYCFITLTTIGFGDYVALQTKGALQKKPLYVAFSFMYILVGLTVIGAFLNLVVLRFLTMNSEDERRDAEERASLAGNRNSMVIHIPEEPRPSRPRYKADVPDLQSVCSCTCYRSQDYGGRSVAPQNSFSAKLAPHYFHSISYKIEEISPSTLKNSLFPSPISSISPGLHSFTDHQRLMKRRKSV
KCNK9 inh conf: confirmation of human KCNK9 potassium channel inhibitors; 43% of 4,900 active; AID 492992; shares compounds with KCNK9 block; inhibition, % at 10 µM; HEK293 KCNK9 cells, FluxOR thallium flux fluorescence;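 active = thallium signal inhibited by more than 5 SD of the compound-free buffer control wells, on both duplicate plates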;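 also: 0% = assay buffer control wells without compound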
Kir21 sel: tests whether KCNK9 modulators also affect mouse Kir2.1; Kir2.1 cells, FluxOR thallium flux fluorescence; shares compounds with KCNK9 block; inhibition, % at 10 µM; 4% of 4,900 active;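 active = thallium signal drop more than 5 SD beyond the mean of the no-compound control wells, seen in both duplicate plates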;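 also: signal is fluorescence rise after thallium addition divided by baseline fluorescence; plate controls were assay buffer only for no effect and full block by chlorpromazine control for full effect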
KCNK9 uninduced: second counter-screen for KCNK9 modulators: effect in non-induced cells. non-induced KCNK9-HEK293, FluxOR thallium flux. 40% of 4,900 active. shares compounds with KCNK9 block. inhibition, % at 10 µM;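 active = thallium signal drop beyond 5 SD of the untreated control mean, on both duplicate plates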;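 also: plate controls were buffer only IC0 wells for no effect and SID17386958 at its maximal inhibitory level for full effect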
Active calls of the source: *; i = inactive; x = no result shown.

SMILES	KCNQ1 pot	hERG rescue	KCNK3 block	Kir21 inh	KCNQ1 block	KCNK9 block	KCNK9 inh conf	Kir21 sel	KCNK9 uninduced
CCOC(=O)N1CCN(CC(O)COc2ccccc2C(C)C)CC1 (stereo not given)	i	-5.9	i	0.17	i	i	x	x	x
CCOc1ccccc1OCCOCCOc1c(Cl)cccc1Cl	i	-8.3	i	-3.04	i	-9*	i	i	37.5%*
Cc1ccccc1OCCn1cc(C(=S)N2CCCC2)c2ccccc21	i	-6.7	i	-0.79	i	-9.65*	i	i	30.0%*
O=C(c1ccc(Cl)cc1)C1CCCN(C(=O)c2csnn2)C1 (stereo not given)	i	-4.3	i	0	i	i	x	x	x
Nn1c(SCC(=O)Nc2ccc(F)c(F)c2)nnc1C1CCCCC1	i	-14.3	i	-0.9	i	i	x	x	x
C=CCn1c(SCCC)nc2sc3c(c2c1=O)CCc1ccccc1-3	i	-8.5	i	0.57	i	i	i	i	i
Cc1ccc(C(CNC(=O)Nc2ccc(Cl)cc2)N2CCN(C)CC2)cc1 (stereo not given)	i	-14.7	i	-0.83	i	i	x	x	x
CC1CC(C)CN(S(=O)(=O)c2ccc(C(=O)NCc3ccco3)cc2)C1 (stereo not given)	i	-3.3	i	0.32	i	i	x	x	x
O=C(Nc1nncs1)C1COc2ccccc2O1 (stereo not given)	i	-6.9	i	0.49	i	i	x	x	x
COCCNC(=O)CN(C(=O)Cn1nnc2ccccc21)c1ccc(C)c(F)c1	i	-14.3	i	-0.89	i	i	i	i	i
CCn1c(SCC(=O)N2CC(C)OC(C)C2)nc2c([nH]c3ccccc32)c1=O (stereo not given)	i	-7.0	i	-0.01	i	i	x	x	x
COc1cc(-c2nc(-c3ccccc3)c(-c3cc([N+](=O)[O-])ccc3C)[nH]2)cc(OC)c1OC	i	-6.7	-11.5*	-0.67	9*	-13.5*	60.0%*	i	23.5%*
COC(=O)C1=C(C)N=C2SCCC(=O)N2C1c1cc(Br)ccc1OC (stereo not given)	i	-9.8	i	-0.29	i	i	x	x	x
C=C(C)Cn1c(SCCN2CCOCC2)nc2c1c(=O)[nH]c(=O)n2C	i	-10.1	i	0.23	i	i	x	x	x
COc1ccc(C(=O)N2c3cc4c(cc3C(C)=CC2(C)C)OCO4)cc1	i	-8.9	i	2.18	i	-11.1*	26.5%*	i	42.5%*
COC(=O)CC1(C(=O)OC)Oc2ccc(Br)cc2C(=O)N1c1cc(Cl)c(Cl)cc1Cl (stereo not given)	i	-10.8	i	0.47	i	-8.55*	25.0%*	i	42.5%*
Cc1ccc(-c2nn(-c3ccccc3)cc2CO)cc1	i	-14.7	i	-0.54	i	i	x	x	x
Cc1ccc(NC(=O)c2cccc(OC(F)F)c2)c(OC(F)F)c1	i	-4.9	i	-1.89	i	-8.66*	54.0%*	i	35.0%*
COc1ccc(OCC(=O)Nc2ccc(C(=O)Nc3ccccc3C(=O)O)cc2)cc1	i	-10.8	i	1.28	i	i	x	x	x
CCOc1ccc2[nH]c(=O)c(CN(Cc3cccs3)Cc3nnnn3C(C)(C)CC)cc2c1	i	-18.4	-9.91*	-2.25	i	-9.72*	34.5%*	i	i
Cn1c(SCC(=O)NNC(=O)c2ccccc2)nnc1C(F)(F)F	x	x	i	x	x	x	x	x	x
O=C(CCCN1C(=O)c2cccnc2Oc2ccc(Cl)cc21)N1CCCCC1	i	-11.4	i	-1.75	i	i	x	x	x
Cc1ccc(-c2cc(-c3ccccc3Cl)c(C#N)c(N)n2)o1	i	-23.7	i	-1.62	i	i	x	x	x
O=C(CSCC(=O)N1CCCCC1)Nc1nc(-c2ccc(Cl)s2)cs1	i	-9.7	i	0.11	i	i	i	i	i
CC12CCC(C(=O)NCCc3ccccc3)(OC1=O)C2(C)C (stereo not given)	i	-2.3	i	1.89	i	i	i	i	i
SMILES	KCNQ1 pot	hERG rescue	KCNK3 block	Kir21 inh	KCNQ1 block	KCNK9 block	KCNK9 inh conf	Kir21 sel	KCNK9 uninduced
CCCCCN(C(=O)NC(=O)Nc1ccc(C)cc1)S(=O)(=O)c1ccccc1	i	-8.0	i	0.69	i	i	x	x	x
COC(=O)c1ccc(OC)c(CN2CCCN(Cc3cc(C)ccc3C)S2(=O)=O)c1	i	-4.8	i	-0.59	i	-16.9*	62.0%*	i	27.5%*
CCCCn1cnc2c(c(-c3ccccc3)c(-c3ccccc3)n2Cc2ccco2)c1=N	i	-26.5	i	-10.3	10*	-13.3*	44.5%*	i	i
Cc1c(N)cc2c(c1N)C(C)(C)CC2(C)C	x	x	i	x	x	x	x	x	x
COc1ccc(F)cc1S(=O)(=O)N1CCN(c2ccccn2)CC1	i	-3.8	i	-0.89	i	i	x	x	x
CCN(CC)c1ccc(-c2nn3c(-c4n[nH]c5c4CCC5)nnc3s2)cc1	i	-11.9	-9.01*	0.89	i	-14.1*	44.0%*	i	36.5%*
CN(C)CC/C=C1\c2cc(F)ccc2CSc2ccccc21	i	-5.9	i	-0.13	i	i	x	x	x
COc1ccc(/C=C/c2nc(-c3ccccc3O)n[nH]2)cc1OC	i	2.1	i	-1.64	i	i	i	i	i
Cc1cc(Cl)nc(Cl)c1C(=O)NCc1ccc(Cl)cc1	i	-9.2	i	0.54	i	i	x	x	x
CCC1(CC)NC(=O)N(CC(=O)Nc2sc3c(c2C(N)=O)CCC3)C1=O	i	-7.6	i	1.23	i	i	x	x	x
O=C(NCc1ccccc1)C12CN(Cc3ccccc3)CC1C(c1cccc([N+](=O)[O-])c1)=NO2 (stereo not given)	i	-12.9	i	0.05	i	i	i	i	i
Nn1c(SCC(=O)Nc2ccc(Oc3ccccc3)cc2)nnc1C1CC1	i	-7.6	i	1.05	i	i	i	i	i
